Published values gathered from unrelated publications.
SULT1B1: Sulfotransferase 1B1 (SULT1B1, Homo sapiens, UniProt O43704)
VIPR1: Vasoactive intestinal polypeptide receptor 1 (VIPR1, Homo sapiens, UniProt P32241)

Oc1c(Br)cc(Br)cc1Oc1ccc(Br)cc1Br
Km (SULT1B1; enzyme activity, substrate): 0.172 µM

O=C(Nc1cccnc1)N1CCC(Cc2cccc(Oc3ccc(C(F)(F)F)cn3)c2)CC1
kinact/KI (Fatty-acid amide hydrolase 1 (Faah, Rattus norvegicus, UniProt P97612); enzyme activity, inhibitor): 3900 M⁻¹ s⁻¹

Cc1nn(C)cc1-c1nc2c(N3CCN(Cc4ccc(Cl)cc4)CC3)c(Cl)cnc2[nH]1
remaining binding (Wee1-like protein kinase 2 (WEE2, Homo sapiens, UniProt P0C1S8); binding, competition with immobilised ligand; 1 µM): 99%

CN1CCN(c2cc(-c3ccncc3)c(-c3ccc4ccccc4c3)nn2)CC1
activation (Prokineticin receptor 1 (PROKR1, Homo sapiens, UniProt Q8TCW9); calcium signal, agonist; PK-1; 12.5 µM): -0.3%

N=C(N)c1ccc2cc(OC(=O)c3ccc(N=C(N)N)cc3)ccc2c1
inhibition (Cathepsin S (CTSS, Homo sapiens, UniProt P25774); enzyme activity, inhibitor; 10 µM): 8%

COc1cc(Br)cc(Br)c1Oc1cc(Br)cc(Br)c1O
Km (SULT1B1; enzyme activity, substrate): 24.9 µM

COc1ncccc1-c1cnn2ccc(N3CCN(C(=O)OC(C)C)CC3)nc12
remaining binding (Bone morphogenetic protein receptor type-1B (BMPR1B, Homo sapiens, UniProt O00238); binding, competition with immobilised ligand; 1 µM): 100%

O=C(Nc1cccnn1)N1CCN([C@@H]2CCOc3cc(C(F)(F)F)ccc32)CC1
inhibition (VIPR1; cell-free assay; 20 µM): -11%

CN(C)C(=O)COC(=O)Cc1ccc(OC(=O)c2ccc(NC(=N)N)cc2)cc1
inhibition (Dipeptidyl peptidase 3 (DPP3, Homo sapiens, UniProt Q9NY33); enzyme activity, inhibitor; 10 µM): 8%

CCN(CC)CCCC[C@H](NC(=O)[C@H](CC(C)C)NC(=O)[C@H](C)NC(=O)[C@H](Cc1ccccc1)NC(=O)c1ccc(C(C)(C)C)cc1)C(=O)N[C@@H](CO)C(=O)OC
remaining binding (VIPR1; ligand displacement, radioligand; 10 µM): 110%

O=[N+]([O-])c1cc[n+]([O-])c2ccccc12
remaining activity (TcPGFS (Trypanosoma cruzi, UniProt Q8I6L9); enzyme activity, inhibitor; 200 µM): 76%

Nc1ncc(-c2nc(N3CCOCC3)nc(N3CCOCC3)n2)c(C(F)F)n1
remaining binding (Uncharacterized serine/threonine-protein kinase SBK3 (SBK3, Homo sapiens, UniProt P0C264); binding, competition with immobilised ligand; 10 µM): 85%
